From ChEMBL document CHEMBL4732018, “Design, synthesis, and biological evaluation of pyrazole-linked aloe emodin derivatives as potential anticancer agents” (RSC Med Chem, 2021) come the findings set out here.

One assay concerns MDA-MB-231. Nature of the assay: Anticancer activity against human MDA-MB-231 cells assessed as cell growth inhibition measured after 48 hrs by MTT assay. The assay is classed as functional, cell-based. Particulars: MDA-MB-231, 48 h. The procedure, abridged:
(§1)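 MTT test on ATCC lines grown in RPMI with 10% FBS and antibiotic/antimycotic at 37 °C in 5% CO₂. Cells were seeded at 4 x 10^3/well and treated for 48 h at 2.5, 5, 10 and 20 µM, from DMSO stocks diluted in medium. MTT (10 mg/mL stock) was then added for 3 h and absorbance read at 540 nm. IC50 derived; three independent experiments.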

Another assay relates to MCF7. Nature of the assay: Anticancer activity against human MCF-7 cells assessed as cell growth inhibition measured after 48 hrs by MTT assay. It is filed as functional, cell-based. The note with it: MCF7, 48 h. Put shortly:
as §1

A further assay concerns HepG2. Nature of the assay: Anticancer activity against human HepG2 cells assessed as cell growth inhibition measured after 48 hrs by MTT assay. It is filed as functional, cell-based. Particulars: HepG2, 48 h. The procedure, abridged:
as §1

A further assay relates to B16-F10. Nature of the assay: Anticancer activity against mouse B16-F10 cells assessed as cell growth inhibition measured after 48 hrs by MTT assay. The assay is classed as functional, cell-based. The note with it: B16-F10, 48 h. The procedure, abridged: as §1
Another assay concerns HEK293. Nature of the assay: Cytotoxicity against human HEK293 cells assessed as cell growth inhibition measured after 48 hrs by MTT assay. The assay is classed as cell-based. The note with it: HEK293, 48 h. Put shortly: as §1

As for `CCOC(=O)c1c(-c2cc(O)c3c(c2)C(=O)c2cccc(O)c2C3=O)nn(-c2ccccc2C)c1C(=O)OCC`, the half-inhibitory concentration (IC50) was found to be 7.56 µM in the assay on MDA-MB-231; 1.13 µM in the assay on MCF7; 1.35 µM in the assay with HepG2; 1.57 µM with B16-F10; 2.47 µM in the assay on HEK293.

Take `CCOC(=O)c1c(-c2cc(O)c3c(c2)C(=O)c2cccc(O)c2C3=O)nn(-c2ccc(C#N)cc2)c1C(=O)OCC`: the 50% inhibitory concentration (IC50) with MDA-MB-231 is 1.15 µM; in the assay on MCF7, 4.62 µM; with HepG2, 1.34 µM; in the assay on B16-F10, 3.46 µM; with HEK293, 1.97 µM.

For the molecule `CCOC(=O)c1c(-c2cc(O)c3c(c2)C(=O)c2cccc(O)c2C3=O)nn(-c2ccc(OC(F)(F)F)cc2)c1C(=O)OCC`, the IC50 in the assay with MDA-MB-231 stood at 3.96 µM; in the assay with MCF7, 3.58 µM; in the assay on HepG2 it was 6.23 µM; with B16-F10, 3.35 µM; in the assay with HEK293, 9.76 µM.

With `CCOC(=O)c1c(-c2cc(O)c3c(c2)C(=O)c2cccc(O)c2C3=O)nn(-c2ccc(Cl)cc2)c1C(=O)OCC`, the half-maximal inhibitory concentration (IC50) in the assay on MDA-MB-231 was found to be 6.2 µM; with MCF7 it was 3.96 µM; in the assay on HepG2, 2.16 µM; with B16-F10, 3.9 µM; with HEK293, 1.09 µM.

As for `CCOC(=O)c1c(-c2cc(O)c3c(c2)C(=O)c2cccc(O)c2C3=O)nn(-c2cccc(F)c2)c1C(=O)OCC`, the half-inhibitory concentration (IC50) in the assay on MDA-MB-231 turned out to be 1.85 µM; with MCF7, 7.26 µM; in the assay on HepG2 it was 2.6 µM; in the assay on B16-F10 it was 5.4 µM; with HEK293 it was 1.93 µM.

For the molecule `COc1cccc2c1C(=O)c1c(O)c3c(c(O)c1C2=O)C[C@@](O)(C(=O)CO)C[C@@H]3O[C@H]1C[C@H](N)[C@H](O)[C@H](C)O1` [DOXORUBICIN], the 50% inhibitory concentration (IC50) in the assay with MDA-MB-231 was found to be 2.56 µM; with HepG2, 2.35 µM; in the assay with B16-F10, 3.28 µM; in the assay with HEK293 it was 1.65 µM.

As to `COC(=O)c1c(-c2cc(O)c3c(c2)C(=O)c2cccc(O)c2C3=O)nn(-c2ccccc2C)c1C(=O)OC`, the IC50 came to 1.49 µM with MDA-MB-231; 4.66 µM with MCF7; 3.46 µM with HepG2; 3.34 µM in the assay with B16-F10; 5.01 µM in the assay with HEK293.

Turning to `CCOC(=O)c1c(-c2cc(O)c3c(c2)C(=O)c2cccc(O)c2C3=O)nn(-c2ccc(C)c(C)c2)c1C(=O)OCC`, the half-inhibitory concentration (IC50) in the assay on MDA-MB-231 was found to be 0.9 µM; with MCF7 it was 1.04 µM; in the assay on HepG2, 1 µM; in the assay on B16-F10, 1.85 µM; in the assay with HEK293, 1.03 µM.

Take `O=Cc1cc(O)c2c(c1)C(=O)c1cccc(O)c1C2=O`: the IC50 came out at 4.99 µM with MDA-MB-231; 2.68 µM in the assay with MCF7; 3.15 µM in the assay on HepG2; 2.9 µM in the assay on B16-F10; 4.49 µM in the assay on HEK293.

Regarding `COC(=O)c1c(-c2cc(O)c3c(c2)C(=O)c2cccc(O)c2C3=O)nn(-c2ccc(OC(F)(F)F)cc2)c1C(=O)OC`, the IC50 in the assay on MDA-MB-231 amounted to 3.68 µM; in the assay with MCF7, 1.16 µM; in the assay on HepG2, 2.29 µM; in the assay on B16-F10, 6.09 µM; with HEK293, 6.84 µM.

For `O=C1c2cccc(O)c2C(=O)c2c(O)cc(CO)cc21` [ALOE-EMODIN], the IC50 came out at 12.2 µM with MDA-MB-231; 4.14 µM with MCF7; 6.13 µM in the assay with HepG2; 3.12 µM with B16-F10; 1 µM in the assay with HEK293.

As to `CCOC(=O)c1c(-c2cc(O)c3c(c2)C(=O)c2cccc(O)c2C3=O)nn(-c2ccc(OC)cc2)c1C(=O)OCC`, the 50% inhibitory concentration (IC50) in the assay with MDA-MB-231 stood at 4.7 µM; with MCF7, 3.86 µM; in the assay with HepG2 it was 5.68 µM; in the assay with B16-F10, 2.15 µM; in the assay on HEK293, 10.1 µM.

On to `COC(=O)c1c(-c2cc(O)c3c(c2)C(=O)c2cccc(O)c2C3=O)nn(-c2ccccc2)c1C(=O)OC`, for which the 50% inhibitory concentration (IC50) in the assay with MDA-MB-231 was 6.78 µM; in the assay on MCF7, 9.96 µM; in the assay on HepG2, 3.41 µM; with B16-F10, 5.61 µM; in the assay with HEK293, 8.86 µM.

Regarding `CCOC(=O)c1c(-c2cc(O)c3c(c2)C(=O)c2cccc(O)c2C3=O)nn(-c2ccc(C(C)C)cc2)c1C(=O)OCC`, the half-inhibitory concentration (IC50) in the assay on MDA-MB-231 amounted to 4.46 µM; in the assay on MCF7, 0.87 µM; in the assay on HepG2, 3.35 µM; with B16-F10 it was 1.15 µM; in the assay on HEK293, 9.32 µM.

Regarding `CCOC(=O)c1c(-c2cc(O)c3c(c2)C(=O)c2cccc(O)c2C3=O)nn(-c2ccc(Br)cc2)c1C(=O)OCC`, the half-inhibitory concentration (IC50) with MDA-MB-231 amounted to 2.16 µM; in the assay on MCF7, 8.98 µM; with HepG2, 1.26 µM; in the assay with B16-F10, 8.15 µM; in the assay on HEK293, 9.07 µM.

As for `CCOC(=O)c1c(-c2cc(O)c3c(c2)C(=O)c2cccc(O)c2C3=O)nn(-c2cccc(C)c2)c1C(=O)OCC`, the IC50 in the assay with MDA-MB-231 turned out to be 0.99 µM; with MCF7, 6.35 µM; in the assay with HepG2 it was 1.15 µM; in the assay with B16-F10, 3.46 µM; with HEK293, 1.12 µM.

For the molecule `CCOC(=O)c1c(-c2cc(O)c3c(c2)C(=O)c2cccc(O)c2C3=O)nn(-c2ccccc2)c1C(=O)OCC`, the concentration for half-maximal inhibition (IC50) was 21.7 µM with MDA-MB-231; 3.18 µM with MCF7; 12.3 µM with HepG2; 2.22 µM in the assay on B16-F10; 4.56 µM in the assay on HEK293.
